Active and inactive are the calls of the source. The rule behind the calls is not given here.
Assays:
[1] = Cytotoxicity against human HCT-116 cells assessed as cell growth inhibition incubated for 72 hrs by MTS assay; type: toxicity, cell-based
Summary of the method: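 HCT-116 cells (ATCC; split every other day, no more than five generations, mycoplasma-tested) plated at 5 × 10³ cells/well in supplemented McCoy's 5a and grown 24 h at 37 °C, 5% CO₂. Compound added from DMSO (0.5% DMSO final) for 72 h. Cells washed with PBS, MTS reagent added for 2 h at 37 °C, A490 read against A690. GI₅₀ fitted from dose curves of 3 biological replicates.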

HCT-116 [2] = experiment: Cytotoxicity against human HCT-116 cells assessed as reduction in cell viability at 8.6 uM incubated for 4 hrs by MTS assay; type: toxicity, cell-based; conditions: hct-116, 4 h
HCT-116 [3] = experiment: Cytotoxicity against human HCT-116 cells assessed as reduction in cell viability at 500 nM incubated for 24 hrs by MTS assay; type: toxicity, cell-based; conditions: hct-116, 24 h, 0.5 µM
Summary of the method: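 HCT-116 cells plated at 5 × 10³ cells/well in supplemented McCoy's 5a and grown 24 h at 37 °C, 5% CO₂. Compound given at 500 nM, the top dose of the 24 h splicing series, in 0.5% DMSO for 24 h. Cells washed with PBS, MTS reagent added for 2 h at 37 °C, A490 read against A690.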

DNAJB1 pre-mRNA [4] = experiment: Modulation of splicing in DNAJB1 pre-mRNA in human HCT-116 cells assessed as intron 2 retention at 100 to 500 nM incubated for 24 hrs by qRT-PCR analysis; type: functional, cell-based; conditions: dose 100-500 nM
Summary of the method: (§1)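 HCT-116 cells in supplemented McCoy's 5a with 0.5% DMSO, treated 24 h at 100, 250 or 500 nM; untreated cells as control. Total RNA isolated, 1 µg DNase I-treated, reverse transcribed. qPCR on 5 ng cDNA with 2.5 µM each primer, 40 cycles of 95 °C 30 s, 55 °C 60 s, 72 °C 60 s. Splice-event primers for intron retention or exon skipping; SF2 primers measure total expression. 2^-CT method relative to GAPDH, untreated set at 1.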

SF3A3 pre-mRNA [5] = experiment: Modulation of splicing in SF3A3 pre-mRNA in human HCT-116 cells assessed as intron 5 retention level at 8.6 uM incubated for 4 hrs by qRT-PCR analysis; type: functional, cell-based; conditions: filed as modulator
Summary of the method: (§2)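 HCT-116 cells in supplemented McCoy's 5a, compound added from DMSO stock to a final 0.5% DMSO, 4 h at a single standardized concentration per analogue. Total RNA isolated and DNase-treated (1 µg). qPCR used 2.5 µM each primer on 5 ng cDNA, 40 cycles. Intron retention was computed by the 2^-CT method relative to GAPDH and expressed versus untreated cells set to 1.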

SF3B1 pre-mRNA [6] = experiment: Modulation of splicing in SF3B1 pre-mRNA in human HCT-116 cells assessed as intron 13 retention level at 8.6 uM incubated for 4 hrs by qRT-PCR analysis; type: functional, cell-based; conditions: filed as modulator; summary of the method: as §2
DNAJB1 pre-mRNA [7] = experiment: Modulation of splicing in DNAJB1 pre-mRNA in human HCT-116 cells assessed as intron 2 retention level at 8.6 uM incubated for 4 hrs by qRT-PCR analysis; type: functional, cell-based; conditions: filed as modulator
SF3A1 pre-mRNA [8] = experiment: Modulation of splicing in SF3A1 pre-mRNA in human HCT-116 cells assessed as intron 6 retention level at 8.6 uM incubated for 4 hrs by qRT-PCR analysis; type: functional, cell-based; conditions: filed as modulator
SF3B2 pre-mRNA [9] = experiment: Modulation of splicing in SF3B2 pre-mRNA in human HCT-116 cells assessed as intron 10 retention level at 8.6 uM incubated for 4 hrs by qRT-PCR analysis; type: functional, cell-based; conditions: filed as modulator; summary of the method: as §2
HCT-116 [10] = experiment: Modulation of splicing in PLK-1 pre-mRNA in human HCT-116 cells assessed as effect on exon 3 inclusion at 8.6 uM incubated for 4 hrs by qRT-PCR analysis; type: functional, cell-based; conditions: filed as modulator
AURKA pre-mRNA [11] = experiment: Modulation of splicing in AURKA pre-mRNA in human HCT-116 cells assessed as effect on exon 4 skipping at 8.6 uM incubated for 4 hrs by qRT-PCR analysis; type: functional, cell-based; conditions: filed as modulator
SF3A3 pre-mRNA [12] = experiment: Modulation of splicing in SF3A3 pre-mRNA in human HCT-116 cells assessed as intron 5 retention at 100 to 500 nM incubated for 24 hrs by qRT-PCR analysis; type: functional, cell-based; conditions: dose 100-500 nM; summary of the method: as §1
SF3B2 pre-mRNA [13] = experiment: Modulation of splicing in SF3B2 pre-mRNA in human HCT-116 cells assessed as intron 10 retention at 100 to 500 nM incubated for 24 hrs by qRT-PCR analysis; type: functional, cell-based; conditions: dose 100-500 nM
Summary of the method: (§3)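 HCT-116 cells in supplemented McCoy's 5a with 0.5% final DMSO were treated for 24 h at 100, 250 or 500 nM. Total RNA isolated and DNase-treated (1 µg). qPCR used 2.5 µM each primer on 5 ng cDNA, 40 cycles. Intron retention was computed by the 2^-CT method relative to GAPDH and expressed versus untreated cells set to 1.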

SF3B1 pre-mRNA [14] = experiment: Modulation of splicing in SF3B1 pre-mRNA in human HCT-116 cells assessed as intron 13 retention at 100 to 500 nM incubated for 24 hrs by qRT-PCR analysis; type: functional, cell-based; conditions: dose 100-500 nM; summary of the method: as §3
SF3A1 pre-mRNA [15] = experiment: Modulation of splicing in SF3A1 pre-mRNA in human HCT-116 cells assessed as intron 6 retention at 100 to 500 nM incubated for 24 hrs by qRT-PCR analysis; type: functional, cell-based; conditions: dose 100-500 nM; summary of the method: as §1
HCT-116 [16] = experiment: Modulation of splicing in MCL-1L pre-mRNA in human HCT-116 cells assessed as intron 5 retention at 100 to 500 nM incubated for 24 hrs by qRT-PCR analysis; type: functional, cell-based; conditions: dose 100-500 nM; summary of the method: as §1
HCT-116 [17] = experiment: Cytotoxicity against human HCT-116 cells assessed as reduction in cell viability at 34 nM incubated for 4 hrs by MTS assay; type: toxicity, cell-based; conditions: hct-116, 4 h, 0.034 µM
SF3A3 pre-mRNA [18] = experiment: Modulation of splicing in SF3A3 pre-mRNA in human HCT-116 cells assessed as intron 5 retention level at 34 nM incubated for 4 hrs by qRT-PCR analysis; type: functional, cell-based; conditions: filed as modulator
SF3B1 pre-mRNA [19] = experiment: Modulation of splicing in SF3B1 pre-mRNA in human HCT-116 cells assessed as intron 13 retention level at 34 nM incubated for 4 hrs by qRT-PCR analysis; type: functional, cell-based; conditions: filed as modulator; summary of the method: as §2
DNAJB1 pre-mRNA [20] = experiment: Modulation of splicing in DNAJB1 pre-mRNA in human HCT-116 cells assessed as intron 2 retention level at 34 nM incubated for 4 hrs by qRT-PCR analysis; type: functional, cell-based; conditions: filed as modulator
SF3A1 pre-mRNA [21] = experiment: Modulation of splicing in SF3A1 pre-mRNA in human HCT-116 cells assessed as intron 6 retention level at 34 nM incubated for 4 hrs by qRT-PCR analysis; type: functional, cell-based; conditions: filed as modulator
SF3B2 pre-mRNA [22] = experiment: Modulation of splicing in SF3B2 pre-mRNA in human HCT-116 cells assessed as intron 10 retention level at 34 nM incubated for 4 hrs by qRT-PCR analysis; type: functional, cell-based; conditions: filed as modulator; summary of the method: as §2
HCT-116 [23] = experiment: Downregulation of SF3 mRNA expression in human HCT-116 cells at 34 nM incubated for 4 hrs by qRT-PCR analysis; type: functional, cell-based
HCT-116 [24] = experiment: Cytotoxicity against human HCT-116 cells assessed as reduction in cell viability at 44 nM incubated for 4 hrs by MTS assay; type: toxicity, cell-based; conditions: hct-116, 4 h, 0.044 µM
SF3A3 pre-mRNA [25] = experiment: Modulation of splicing in SF3A3 pre-mRNA in human HCT-116 cells assessed as intron 5 retention level at 44 nM incubated for 4 hrs by qRT-PCR analysis; type: functional, cell-based; conditions: filed as modulator
SF3B1 pre-mRNA [26] = experiment: Modulation of splicing in SF3B1 pre-mRNA in human HCT-116 cells assessed as intron 13 retention level at 44 nM incubated for 4 hrs by qRT-PCR analysis; type: functional, cell-based; conditions: filed as modulator; summary of the method: as §2
DNAJB1 pre-mRNA [27] = experiment: Modulation of splicing in DNAJB1 pre-mRNA in human HCT-116 cells assessed as intron 2 retention level at 44 nM incubated for 4 hrs by qRT-PCR analysis; type: functional, cell-based; conditions: filed as modulator
SF3A1 pre-mRNA [28] = experiment: Modulation of splicing in SF3A1 pre-mRNA in human HCT-116 cells assessed as intron 6 retention level at 44 nM incubated for 4 hrs by qRT-PCR analysis; type: functional, cell-based; conditions: filed as modulator
SF3B2 pre-mRNA [29] = experiment: Modulation of splicing in SF3B2 pre-mRNA in human HCT-116 cells assessed as intron 10 retention level at 44 nM incubated for 4 hrs by qRT-PCR analysis; type: functional, cell-based; conditions: filed as modulator; summary of the method: as §2
AURKA pre-mRNA [30] = experiment: Modulation of splicing in AURKA pre-mRNA in human HCT-116 cells assessed as effect on exon 4 skipping at 44 nM incubated for 4 hrs by qRT-PCR analysis; type: functional, cell-based; conditions: filed as modulator

CC[C@H](OC)[C@@H](C)[C@H]1O[C@@H]1[C@H](O)[C@H](C)/C=C/C=C(\C)[C@H]1OC(=O)C[C@H](O)CC[C@@](C)(O)[C@H](OC(C)=O)/C=C/[C@@H]1C
GI50 at 72 h [1]: 588 nM
Activity (HCT-116 [2]): Non-Toxic
Activity (HCT-116 [3]): Non-Toxic
Activity (DNAJB1 pre-mRNA [4]): inactive
Activity (SF3A3 pre-mRNA [5]): < 3
Activity (SF3B1 pre-mRNA [6]): < 3
Activity (DNAJB1 pre-mRNA [7]): > 3
Activity (SF3A1 pre-mRNA [8]): > 3
Activity (SF3B2 pre-mRNA [9]): > 3
Activity (HCT-116 [10]): Active
Activity (AURKA pre-mRNA [11]): Active
Activity (SF3A3 pre-mRNA [12]): inactive
Activity (SF3B2 pre-mRNA [13]): inactive
Activity (SF3B1 pre-mRNA [14]): inactive
Activity (SF3A1 pre-mRNA [15]): inactive
Activity (HCT-116 [16]): inactive

CC[C@H](OC)[C@@H](C)[C@H]1O[C@@H]1[C@H](O)[C@H](C)/C=C/C=C(\C)[C@H]1OC(=O)C[C@H](O)CC[C@@](C)(O)[C@@H](OC(C)=O)/C=C/[C@@H]1C
GI50 at 72 h [1]: 1.9 nM
Activity (HCT-116 [17]): Non-Toxic
Activity (HCT-116 [3]): Non-Toxic
Activity (SF3A3 pre-mRNA [18]): < 3
Activity (SF3B1 pre-mRNA [19]): < 3
Activity (DNAJB1 pre-mRNA [20]): > 3
Activity (SF3A1 pre-mRNA [21]): > 3
Activity (SF3B2 pre-mRNA [22]): > 3
Activity (HCT-116 [23]): Active

CC[C@H](OC)[C@@H](C)[C@H]1O[C@@H]1[C@@H](O)[C@H](C)/C=C/C=C(\C)[C@H]1OC(=O)C[C@H](O)CC[C@@](C)(O)[C@H](OC(C)=O)/C=C/[C@@H]1C
GI50 at 72 h [1]: 860 nM

CC[C@H](OC)[C@@H](C)[C@H]1O[C@@H]1[C@H](OC)[C@H](C)/C=C/C=C(\C)[C@H]1OC(=O)C[C@H](O)CC[C@@](C)(O)[C@@H](OC(C)=O)/C=C/[C@@H]1C
GI50 at 72 h [1]: 2.6 nM
Activity (HCT-116 [24]): Non-Toxic
Activity (HCT-116 [3]): Non-Toxic
Activity (SF3A3 pre-mRNA [25]): < 3
Activity (SF3B1 pre-mRNA [26]): < 3
Activity (DNAJB1 pre-mRNA [27]): > 3
Activity (SF3A1 pre-mRNA [28]): > 3
Activity (SF3B2 pre-mRNA [29]): > 3
Activity (AURKA pre-mRNA [30]): Active

From ChEMBL document CHEMBL5338772, “Stereochemical Control of Splice Modulation in FD-895 Analogues” (J Med Chem, 2023)
